Data set [1] can be described thus: Cytotoxicity against African green monkey Vero B cells assessed as decrease in cell viability by MTS/PMS assay. To be noted: chlorocebus sabaeus. It is filed as cell-based. A digest of the protocol: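 Vero B cells (African green monkey kidney, ECACC) were incubated for 7 days with serial compound dilutions without virus. Toxicity was quantified by the MTS/PMS method, and CC50 is the compound concentration giving 50% cytotoxicity.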

Data set [2] can be described thus: Selectivity index, ratio of CC50 for African green monkey Vero B cells to EC50 for Dengue virus serotype 2 infected in African green monkey Vero B cells. It is filed as toxicity. Particulars: read-out: Ratio CC50/EC50. A digest of the protocol: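 In a CPE-reduction assay, DENV-2 in Vero B cells was run over 7 days with serial compound dilutions, with and without virus. EC50 (inhibition of virus-induced CPE) and CC50 come from microscopic scoring, with MTS/PMS also used for toxicity. The index is CC50/EC50.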

Data set [3] has as its system dengue virus type 2. In words: Antiviral activity against Dengue virus serotype 2 infected in African green monkey Vero B cells assessed as inhibition of viral RNA replication after 4 days by RT-qPCR method. It is filed as functional. To be noted: 96 h, read-out: ED50 (the source's name). For orientation: Quantitative PCR measures a nucleic acid by following its amplification.

The nature of data set [4]: Cytotoxicity against African green monkey Vero B cells assessed as decrease in cell viability by microscopic method. Type of data set: cell-based. Particulars: chlorocebus sabaeus. A digest of the protocol:
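Uninfected Vero B cells were exposed for 7 days to serial compound dilutions. Wells were inspected microscopically for changes in host cell morphology, and CC50 was calculated from the microscopic scoring data.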

The test system of data set [5] is dengue virus type 2. Description: Antiviral activity against Dengue virus serotype 2 by human cell-based assay. It is filed as functional.
A short description of data set [6]: Inhibition of Dengue virus serotype 2 N-terminal His6-tagged NS5 RdRp activity expressed in baculovirus expression system using poly(C)/5'-biotinylated oligo (G)20 as template/primer assessed as inhibition of [3H]GTP incorporation after 20 mins by scintillation proximity assay. Set-up: species or system dengue virus type 2.

The term CC50 denotes the concentration that lowers cell viability or growth by half. As for `Cc1ccc(Nc2nc(Nc3ccc(C)cc3-c3cc(C)n[nH]3)c3ccccc3n2)cc1`, the CC50 in data set [1] was determined as 5.8 µM. Moreover, the selectivity ratio in data set [2] turned out to be 2. In addition, in the data set with dengue virus type 2 [3], the EC50 came to 2.6 µM.
Taken in the same sequence, the figures for `Cc1ccc(Nc2nc(Cl)nc3ccccc23)c(-c2cc(C)n[nH]2)c1` were 97 µM, 11 and 9.2 µM.
With `Cc1ccc(Nc2nc(Cl)nc3ccccc23)c(Br)c1`, the CC50 in data set [1] was greater than 144 µM; in data set [4], 32 µM. Also, the selectivity ratio in data set [2] was determined as 13. In the data set on dengue virus type 2 [3], the EC50 was determined as 10.9 µM.
In the data set on dengue virus type 2 [5], `Clc1ccc(-c2ccc(-c3nc(NCc4cccnc4)c4ccccc4n3)s2)cc1` yielded an EC50 of 0.119 µM.
For the compound `COc1ccc(Cn2cnc3nc(Cl)nc(Cl)c32)cc1`, the half-maximal cytotoxic concentration (CC50) in data set [1] worked out at 12.3 µM. The selectivity ratio in data set [2] turned out to be 1. Further, the EC50 in the data set on dengue virus type 2 [3] came out at 9.9 µM.
Taken in the same sequence, the figures for `COc1ccc(Cn2cnc3c(Cl)nc(Cl)nc32)cc1` were 32.4 µM, 2 and 17.6 µM.
Taken in the same sequence, the figures for `Cc1ccc(Nc2nc(Nc3ccc(F)cc3)nc3ccccc23)c(-c2cc(C)n[nH]2)c1` were 8.7 µM, 1 and 6.7 µM.
With `COc1ccc(Cn2cnc3c(Nc4ccc(C)cc4-c4cc(C)n[nH]4)nc(Cl)nc32)cc1`, the CC50 was greater than 109 µM in data set [1] and 10 µM in data set [4]. Also, the selectivity ratio in data set [2] turned out to be 58. Also, the EC50 in the data set on dengue virus type 2 [3] stood at 1.9 µM.
Usually IC50 stands for the concentration that gives 50% inhibition. For the compound `O=C(O)c1ccccc1NS(=O)(=O)c1cccc(-c2cnn(Cc3ccccc3)c2)c1`, the IC50 in data set [6] worked out at 0.7 µM.
On to `Cc1ccc(Nc2nc(Cl)nc3[nH]cnc23)c(Br)c1`, for which, in data set [1], the CC50 is greater than 148 µM. Further, in data set [2], the selectivity ratio was 4. The EC50 in the data set with dengue virus type 2 [3] stood at 33.5 µM.
Taken in the same sequence, the figures for `Cc1ccc(Nc2nc(Cl)nc3[nH]cnc23)c(-c2cc(C)n[nH]2)c1` were greater than 147 µM, 5 and 28.9 µM.
`COc1ccc(Cn2cnc3c(Nc4ccc(C)cc4Br)nc(Cl)nc32)cc1`: the results for the cytotoxic concentration (CC50) in data set [1] and in data set [4] were greater than 109 µM and 63 µM, respectively. In data set [2], the selectivity ratio amounted to 15. Besides, in the data set with dengue virus type 2 [3], the EC50 is 7.2 µM.
